For test [1], the system named is HaCaT. Description: Antiproliferative activity (AA) against HaCaT keratinocytes. Format: functional, cell-based. The conditions noted are these: Homo sapiens.
For test [2], the target named is T1, Arachidonate 5-lipoxygenase (Bos taurus, UniProt Q9BEG3).
T1 sequence (Q9BEG3 whole entry): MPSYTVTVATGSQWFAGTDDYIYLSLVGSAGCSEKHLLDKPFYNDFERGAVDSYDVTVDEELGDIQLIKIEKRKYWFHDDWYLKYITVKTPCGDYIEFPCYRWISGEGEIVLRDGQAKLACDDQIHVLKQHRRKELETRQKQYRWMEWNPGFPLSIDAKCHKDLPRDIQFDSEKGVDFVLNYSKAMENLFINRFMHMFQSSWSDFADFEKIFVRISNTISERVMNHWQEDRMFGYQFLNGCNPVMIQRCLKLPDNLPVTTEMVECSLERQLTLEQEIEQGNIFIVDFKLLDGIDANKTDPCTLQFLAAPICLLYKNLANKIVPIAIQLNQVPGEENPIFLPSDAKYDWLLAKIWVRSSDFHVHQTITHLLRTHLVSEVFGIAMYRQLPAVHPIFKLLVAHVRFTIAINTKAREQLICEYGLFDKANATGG
Description: 5-LO inhibitory activity, measured by production of 5-hydroxyeicosatetraenoic acid (5-HETE) and leukotriene B4 (LTB4) in bovine polymorphonuclear leukocytes. Format: functional, cell-based.

The test system of test [3] is HaCaT. Description: Cytotoxicity of LDH release in HaCaT cells. The test is classed as functional, Homo sapiens. Also noted: unit: mU. In outline: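 HaCaT cells treated with 2 μM test compound; plasma membrane damage measured as lactate dehydrogenase activity released into culture medium, in mU; N = 3; compared with vehicle control.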
For orientation: LDH leaks from cells whose membrane has failed.

Test [4] can be described thus: Antioxidant activity, measuring Deoxyribose degradation (DD) as a measure of hydroxyl radical formation. The method in brief: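 Deoxyribose assay: 2-deoxy-D-ribose incubated with 75 μM test compound; hydroxyl-radical generation read as malondialdehyde release, expressed as μmol MDA/mmol deoxyribose; compared with control.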

Where only a bound is given, the exact number is not on record here.

For `COC(=O)C(C)c1ccc2c(c1O)C(=O)c1c(O)cccc1C2` (stereo unspecified), the IC50 is 800 nM in test [1] and greater than 30000 nM in test [2].
Consider `CN(O)C(=O)CCCCCc1ccc2c(c1O)C(=O)c1c(O)cccc1C2`, for which the IC50 in test [1] came out at 700 nM; in test [2], 400 nM.
For the molecule `CN(O)C(=O)CCCc1ccc2c(c1O)C(=O)c1c(O)cccc1C2`, in test [3], the LDH came to 181 MU. Further, the DD in test [4] stood at 1.5 µmol/mmol.
With `O=C(O)c1ccc(C(=O)c2ccc3c(c2O)C(=O)c2c(O)cccc2C3)cc1`, the IC50 was greater than 5000 nM in test [1] and 2000 nM in test [2]. The same molecule gave a DD in test [4] of 1.34 µmol/mmol.
In turn, `COC(=O)c1ccc(Cc2ccc3c(c2O)C(=O)c2c(O)cccc2C3)cc1` returned an IC50 in test [2] greater than 30000 nM. The molecule also came in with a DD in test [4] of less than 0.15 µmol/mmol.
For `CC(C)C(C(=O)NO)c1ccc2c(c1O)C(=O)c1c(O)cccc1C2` (stereo unspecified), the IC50 was 1500 nM in test [1] and 6000 nM in test [2]. Besides, the LDH in test [3] amounted to 192 MU. The molecule also gave a DD in test [4] of 1.66 µmol/mmol.
Take `CC(C(=O)NO)c1ccc2c(c1O)C(=O)c1c(O)cccc1C2` (stereo unspecified): the IC50 in test [1] is 2000 nM. The DD in test [4] was 1.3 µmol/mmol.
Take `CN(O)C(=O)CCc1ccc2c(c1O)C(=O)c1c(O)cccc1C2`: the LDH in test [3] is recorded as 135 MU. The DD in test [4] stood at 0.92 µmol/mmol.
With `COC(=O)CCCc1ccc2c(c1O)C(=O)c1c(O)cccc1C2`, the 50% inhibitory concentration (IC50) in test [1] was 1100 nM; in test [2] it was greater than 30000 nM. In test [4], this molecule returned a DD of 0.33 µmol/mmol.
As to `O=C1c2c(O)cccc2Cc2ccc(C(Cc3ccccc3)C(=O)O)c(O)c21` (stereo unspecified), in test [1], the 50% inhibitory concentration (IC50) was greater than 5000 nM. This molecule gave a DD in test [4] of 3.25 µmol/mmol.
On to `O=C1c2c(O)cccc2Cc2ccc(C(Cc3ccccc3)C(=O)NO)c(O)c21` (stereo unspecified), for which the IC50 in test [1] was 1500 nM; in test [2], 4000 nM. In test [4], the DD amounted to 1.04 µmol/mmol.
For `COC(=O)Cc1ccc2c(c1O)C(=O)c1c(O)cccc1C2`, the IC50 in test [1] was 500 nM; in test [2], greater than 30000 nM.
For `COC(=O)C(Cc1ccccc1)c1ccc2c(c1O)C(=O)c1c(O)cccc1C2` (stereo unspecified), the values for the IC50 in test [1] and in test [2] were 1800 nM and greater than 30000 nM, respectively. This molecule also came in with a DD in test [4] of less than 0.15 µmol/mmol.
Consider `COC(=O)CCCCCc1ccc2c(c1O)C(=O)c1c(O)cccc1C2`, for which the IC50 in test [1] was 1600 nM; in test [2], greater than 30000 nM. In test [3], this molecule displayed an LDH of 142 MU.
On to `CC(C)C(C(=O)N(C)O)c1ccc2c(c1O)C(=O)c1c(O)cccc1C2` (stereo unspecified), for which the results for the IC50 in test [1] and in test [2] were 1500 nM and 5000 nM, respectively. The same molecule showed an LDH in test [3] of 135 MU. This molecule also displayed a DD in test [4] of 0.86 µmol/mmol.
For the molecule `COC(=O)CCCCc1ccc2c(c1O)C(=O)c1c(O)cccc1C2`, the values for the half-maximal inhibitory concentration (IC50) in test [1] and in test [2] were 1800 nM and greater than 30000 nM, respectively. In test [3], the LDH came out at 146 MU. The DD in test [4] was determined as 0.62 µmol/mmol.
With `COC(=O)CCc1ccc2c(c1O)C(=O)c1c(O)cccc1C2`, the IC50 is 800 nM in test [1] and greater than 30000 nM in test [2].
The like results for `CC(C(=O)O)c1ccc2c(c1O)C(=O)c1c(O)cccc1C2` (stereo unspecified) were, in that order, greater than 5000 nM and 17000 nM.
Turning to `O=C(O)CCc1ccc2c(c1O)C(=O)c1c(O)cccc1C2`, the IC50 in test [1] was greater than 5000 nM; in test [2] it was 19000 nM. In addition, in test [4], the DD is 2.67 µmol/mmol.
Take `CC(C(=O)N(C)O)c1ccc2c(c1O)C(=O)c1c(O)cccc1C2` (stereo unspecified): the values for the IC50 in test [1] and in test [2] were 1500 nM and 6000 nM, respectively. In addition, the LDH in test [3] came out at 142 MU. In addition, in test [4], the DD worked out at 1.57 µmol/mmol.
`O=C(Cc1ccc2c(c1O)C(=O)c1c(O)cccc1C2)NO`: the IC50 came out at 1800 nM in test [1] and 6000 nM in test [2]. In addition, the DD in test [4] was 1.89 µmol/mmol.
`CC(C)C(C(=O)O)c1ccc2c(c1O)C(=O)c1c(O)cccc1C2` (stereo unspecified) had an IC50 in test [1] greater than 5000 nM. For the same molecule, in test [3], the LDH is 128 MU. Also, in test [4], the DD stood at 3.58 µmol/mmol.
Consider `O=C(CCc1ccc2c(c1O)C(=O)c1c(O)cccc1C2)NO`, for which the IC50 in test [1] was determined as 1300 nM; in test [2], 4000 nM. Further, in test [4], the DD is 1.67 µmol/mmol.
On to `COC(=O)C(c1ccc2c(c1O)C(=O)c1c(O)cccc1C2)C(C)C` (stereo unspecified), for which the IC50 is 1500 nM in test [1] and greater than 30000 nM in test [2]. For the same molecule, in test [4], the DD amounted to 0.54 µmol/mmol.
Regarding `COC(=O)c1ccc(C(=O)c2ccc3c(c2O)C(=O)c2c(O)cccc2C3)cc1`, the IC50 in test [1] was 1800 nM; in test [2], greater than 30000 nM.
For the molecule `O=C(CCCCc1ccc2c(c1O)C(=O)c1c(O)cccc1C2)NO`, the IC50 in test [1] and in test [2] was 2000 nM each time. The same molecule came in with an LDH in test [3] of 135 MU. For the same molecule, in test [4], the DD is 1.38 µmol/mmol.
For `O=C(O)Cc1ccc2c(c1O)C(=O)c1c(O)cccc1C2`, the IC50 in test [1] is greater than 5000 nM; in test [2], 22000 nM. Moreover, in test [4], the DD came out at 3.74 µmol/mmol.
In the case of `O=C1c2c(O)cccc2Cc2ccc(C(CCc3ccccc3)C(=O)O)c(O)c21` (stereo unspecified), the IC50 is greater than 5000 nM in test [1] and 2000 nM in test [2]. Besides, in test [3], the LDH was found to be 142 MU. For the same molecule, the DD in test [4] turned out to be 2.47 µmol/mmol.
As for `CN(O)C(=O)c1ccc(C(=O)c2ccc3c(c2O)C(=O)c2c(O)cccc2C3)cc1`, the values for the IC50 in test [1] and in test [2] were 1800 nM and 4000 nM, respectively. In addition, the DD in test [4] amounted to 0.92 µmol/mmol.
`CN(O)C(=O)CCCCc1ccc2c(c1O)C(=O)c1c(O)cccc1C2` displayed an LDH in test [3] of 124 MU. The molecule also had a DD in test [4] of 1.36 µmol/mmol.
Regarding `O=C(NO)c1ccc(Cc2ccc3c(c2O)C(=O)c2c(O)cccc2C3)cc1`, the 50% inhibitory concentration (IC50) in test [1] amounted to 1100 nM; in test [2], 5000 nM.
For `O=C(CCCc1ccc2c(c1O)C(=O)c1c(O)cccc1C2)NO`, the IC50 in test [1] came to 1500 nM; in test [2] it was 3000 nM. This molecule yielded a DD in test [4] of 1.46 µmol/mmol.
With `CN(O)C(=O)C(Cc1ccccc1)c1ccc2c(c1O)C(=O)c1c(O)cccc1C2` (stereo unspecified), the values for the concentration for half-maximal inhibition (IC50) in test [1] and in test [2] were 900 nM and 5000 nM, respectively. The molecule also gave a DD in test [4] of 1.68 µmol/mmol.
In test [1], `O=C1c2c(O)cccc2Cc2cccc(O)c21` [ANTHRALIN] displayed an IC50 of 600 nM. The molecule also returned an LDH in test [3] of 294 MU. This molecule also yielded a DD in test [4] of 2.89 µmol/mmol.
As to `O=C(O)CCCc1ccc2c(c1O)C(=O)c1c(O)cccc1C2`, the results for the IC50 in test [1] and in test [2] were greater than 5000 nM and 18000 nM, respectively. In test [4], this molecule had a DD of 2.61 µmol/mmol.
For `O=C(O)c1ccc(Cc2ccc3c(c2O)C(=O)c2c(O)cccc2C3)cc1`, in test [4], the DD was less than 0.15 µmol/mmol.
For `CCCCOc1ccc(CC(=O)NO)cc1` [BUFEXAMAC], the IC50 in test [1] was greater than 5000 nM; in test [2], 35000 nM. Moreover, the LDH in test [3] is on record as 135 MU.
For the molecule `COC(=O)C(CCc1ccccc1)c1ccc2c(c1O)C(=O)c1c(O)cccc1C2` (stereo unspecified), the IC50 in test [1] is 1300 nM; in test [2], greater than 30000 nM. In test [3], this molecule showed an LDH of 142 MU. Also, in test [4], the DD is 0.28 µmol/mmol.
On to `O=C(O)CCCCc1ccc2c(c1O)C(=O)c1c(O)cccc1C2`, for which the IC50 in test [1] is greater than 5000 nM; in test [2], 13000 nM. For the same molecule, the DD in test [4] worked out at 2.62 µmol/mmol.
`CN(O)C(=O)Cc1ccc2c(c1O)C(=O)c1c(O)cccc1C2`: the IC50 in test [1] was determined as 800 nM; in test [2], 1000 nM. The same molecule yielded an LDH in test [3] of 150 MU. The molecule also yielded a DD in test [4] of 1.67 µmol/mmol.
Turning to `O=C(O)CCCCCc1ccc2c(c1O)C(=O)c1c(O)cccc1C2`, the IC50 was greater than 5000 nM in test [1] and 10000 nM in test [2]. The DD in test [4] turned out to be 2.29 µmol/mmol.

As a reminder, the IC50 is the concentration that inhibits the measured activity by half.

Values taken from ChEMBL document CHEMBL1130128, “Antipsoriatic anthrones with modulated redox properties. 4. Synthesis and biological activity of novel 9,10-dihydro-1,8-dihydroxy-9-oxo-2-anthracenecarboxylic and -hydroxamic acids” (J Med Chem, 1997).
